Results reported in ChEMBL document CHEMBL1287650, “Structural modification of a specific antimicrobial lead against Helicobacter pylori discovered from traditional Chinese medicine and a structure-activity relationship study” (2010).
Values after ≈ are worked out from the molar mass of the structure shown.

Assays:
Assay type in all cases: functional
[1] = test system: Helicobacter pylori; assay: Antibacterial activity against Helicobacter pylori SS1 assessed as inhibition of visible growth after 96 hrs by agar dilution method; conditions: SS1, 96 h
Summary of the method: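 Agar dilution on Columbia Blood Agar Base with 7% defibrinated sheep blood; compounds dissolved in minimal DMSO, two-fold serial dilutions mixed into medium. Inoculum: cells in saline at 10⁸ CFU/mL. Incubated 37 °C, 96 h, 5% O₂/10% CO₂/85% N₂. DMSO-only blank and metronidazole positive control run alongside. MIC = lowest concentration completely inhibiting visible growth.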

[2] = test system: Staphylococcus aureus; assay: Antibacterial activity against Staphylococcus aureus ATCC 25923 after 18 hrs; conditions: ATCC 25923, 18 h
[3] = test system: Staphylococcus epidermidis; assay: Antibacterial activity against Staphylococcus epidermidis ATCC 12228 after 18 hrs; conditions: ATCC 12228, 18 h
[4] = test system: Micrococcus luteus; assay: Antibacterial activity against Micrococcus luteus ATCC 9341 after 18 hrs; conditions: ATCC 9341, 18 h
[5] = test system: Bacillus subtilis; assay: Antibacterial activity against Bacillus subtilis CMCC 63501 after 18 hrs; conditions: CMCC 63501, 18 h
[6] = test system: Escherichia coli; assay: Antibacterial activity against Escherichia coli ATCC 25922 after 18 hrs; conditions: ATCC 25922, 18 h
[7] = test system: Shigella flexneri; assay: Antibacterial activity against Shigella flexneri F2a after 18 hrs
[8] = test system: Pseudomonas aeruginosa; assay: Antibacterial activity against Pseudomonas aeruginosa ATCC 14502 after 18 hrs; conditions: ATCC 14502, 18 h
[9] = test system: Candida albicans; assay: Antifungal activity against Candida albicans ATCC 1600 after 48 hrs; conditions: ATCC 1600, 48 h
Summary of the method: (§1)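 Fungi grown in Sabouraud dextrose broth at 37 °C for 48 h with compounds and positive control dissolved in DMSO; DMSO-only cultures served as blank controls.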

[10] = Antifungal activity against Saccharomyces sake after 48 hrs; conditions: Saccharomyces sp.; summary of the method: as §1
[11] = test system: Trichophyton rubrum; assay: Antifungal activity against Trichophyton rubrum after 48 hrs; summary of the method: as §1
[12] = test system: Nannizzia gypsea; assay: Antifungal activity against Microsporum gypseum after 48 hrs; summary of the method: as §1

For `COc1c2occc2c(S(=O)(=O)Oc2ccccc2)c2ccc(=O)oc12`, which MIC [1] is on record?
Its MIC is greater than 50 mg/L.

Which MIC [1] does the source give for `CCN(CC)Cc1cc2cc3ccc(=O)oc3cc2o1` here?
The MIC was greater than 50 mg/L.

With `O=C(O)COc1c2occc2cc2ccc(=O)oc12` as the compound, how does the MIC [1] read?
The MIC was greater than 50 mg/L.

With `COc1c2occc2cc2ccc(=O)oc12` [METHOXSALEN] as the compound, how does the MIC [1] read?
The MIC was 25 mg/L (≈ 116 µM).

With `O=c1cc(CO)c2cc3ccoc3cc2o1` as the compound, how does the MIC [1] read?
The MIC was 0.78 mg/L (≈ 3.61 µM).

With `CCOc1c2occc2cc2ccc(=O)oc12` as the compound, how does the MIC [1] read?
The MIC was greater than 50 mg/L.

With `CCOC(=O)COc1c2occc2cc2ccc(=O)oc12` as the compound, how does the MIC [1] read?
Its MIC is greater than 50 mg/L.

With `CCc1cc(=O)oc2cc3occc3cc12` as the compound, how does the MIC [1] read?
Its MIC is 6.25 mg/L (≈ 29.2 µM).

For `COc1ccc(NS(=O)(=O)c2c3ccoc3c(OC)c3oc(=O)ccc23)cc1`, which MIC [1] is on record?
The MIC was greater than 50 mg/L.

With `O=c1ccc2c([N+](=O)[O-])c3ccoc3c(O)c2o1` as the compound, how does the MIC [1] read?
Its MIC is 25 mg/L (≈ 101 µM).

Which MIC [1] does the source give for `COc1c2occc2c(CNc2ccc([N+](=O)[O-])cc2)c2ccc(=O)oc12` here?
Its MIC is greater than 50 mg/L.

Which MIC [1] does the source give for `COc1c2occc2c(/N=C/c2ccccc2)c2ccc(=O)oc12` here?
The MIC was greater than 50 mg/L.

Which MIC [1] does the source give for `COc1c2occc2c(N)c2ccc(=O)oc12` here?
Its MIC is 25 mg/L (≈ 108 µM).

Which MIC [1] does the source give for `CCN(CC)S(=O)(=O)c1c2ccoc2c(OC)c2oc(=O)ccc12` here?
The MIC was greater than 50 mg/L.

With `CCOCc1cc2cc3ccc(=O)oc3cc2o1` as the compound, how does the MIC [1] read?
The MIC was greater than 50 mg/L.

Which MIC [1] does the source give for `COc1c2occc2c(Cl)c2ccc(=O)oc12` here?
The MIC was greater than 50 mg/L.

For `CC(=O)Oc1c2occc2c([N+](=O)[O-])c2ccc(=O)oc12`, which MIC [1] is on record?
The MIC was 25 mg/L (≈ 86.4 µM).

Which MIC [1] does the source give for `O=c1ccc2cc3cc([N+](=O)[O-])oc3cc2o1` here?
Its MIC is 3.12 mg/L (≈ 13.5 µM).

For `Cc1ncc([N+](=O)[O-])n1CCO` [METRONIDAZOLE], which MIC [1] is on record?
Its MIC is 0.5 mg/L (≈ 2.92 µM).

Which MIC [1] does the source give for `Cc1c2ccoc2cc2oc(=O)ccc12` here?
The MIC was 12.5 mg/L (≈ 62.4 µM).

Which MIC [1] does the source give for `O=c1ccc2cc3cc(CCl)oc3cc2o1` here?
Its MIC is greater than 50 mg/L.

Which MIC [1] does the source give for `COCc1c2ccoc2c(OC)c2oc(=O)ccc12` here?
The MIC was greater than 50 mg/L.

Which MIC [1] does the source give for `CC(=O)Oc1c2occc2cc2ccc(=O)oc12` here?
Its MIC is greater than 50 mg/L.

Which MIC [1] does the source give for `O=c1cc(-c2ccccc2)c2cc3ccoc3cc2o1` here?
Its MIC is 12.5 mg/L (≈ 47.7 µM).

Which MIC [1] does the source give for `COCc1cc2cc3ccc(=O)oc3cc2o1` here?
Its MIC is 50 mg/L (≈ 217 µM).

For `COc1c2occc2c(S(=O)(=O)Nc2ccc([N+](=O)[O-])cc2)c2ccc(=O)oc12`, which MIC [1] is on record?
The MIC was greater than 50 mg/L.

With `CCCCOCc1cc2cc3ccc(=O)oc3cc2o1` as the compound, how does the MIC [1] read?
The MIC was 50 mg/L (≈ 184 µM).

For `COc1c2occc2c(S(=O)(=O)OC)c2ccc(=O)oc12`, which MIC [1] is on record?
The MIC was greater than 50 mg/L.

Which MIC [1] does the source give for `O=Cc1cc(=O)oc2cc3occc3cc12` here?
The MIC was 1.56 mg/L (≈ 7.28 µM).

With `COc1c2occc2c(CCl)c2ccc(=O)oc12` as the compound, how does the MIC [1] read?
The MIC was 25 mg/L (≈ 94.5 µM).

Which MIC [1] does the source give for `CC(=O)OCc1cc2cc3ccc(=O)oc3cc2o1` here?
Its MIC is greater than 50 mg/L.

For `O=c1ccc2cc3cc(Cl)oc3cc2o1`, which MIC [1] is on record?
Its MIC is 6.25 mg/L (≈ 28.3 µM).

With `CCN(CC)Cc1c2ccoc2c(OC)c2oc(=O)ccc12` as the compound, how does the MIC [1] read?
Its MIC is greater than 50 mg/L.

For `COc1c2occc2c(Br)c2ccc(=O)oc12`, which MIC [1] is on record?
The MIC was greater than 50 mg/L.

Which MIC [1] does the source give for `O=c1ccc2cc3ccoc3c(O)c2o1` [XANTHOTOXOL] here?
Its MIC is greater than 50 mg/L.

With `O=c1cc(CBr)c2cc3ccoc3cc2o1` as the compound, how does the MIC [1] read?
Its MIC is 1.56 mg/L (≈ 5.59 µM).

Which MIC [1] does the source give for `CCCOCc1c2ccoc2c(OC)c2oc(=O)ccc12` here?
The MIC was greater than 50 mg/L.

With `COc1c2occc2c(S(N)(=O)=O)c2ccc(=O)oc12` as the compound, how does the MIC [1] read?
The MIC was greater than 50 mg/L.

With `O=c1ccc2cc3ccoc3cc2o1` [PSORALEN] as the compound, how does the MIC [2] read?
The MIC was greater than 64 mg/L.

What about the MIC [1] of the same compound?
Its MIC is 6.25 mg/L (≈ 33.6 µM).

And the MIC [3]?
The MIC was greater than 64 mg/L.

And the MIC [4]?
The MIC was greater than 64 mg/L.

What about the MIC [5] of the same compound?
Its MIC is greater than 64 mg/L.

What about the MIC [6] of the same compound?
Its MIC is greater than 64 mg/L.

And the MIC [7]?
The MIC was greater than 64 mg/L.

What about the MIC [8] of the same compound?
Its MIC is greater than 64 mg/L.

And the MIC [9]?
The MIC was greater than 64 mg/L.

What about the MIC [10] of the same compound?
The MIC was greater than 64 mg/L.

And the MIC [11]?
The MIC was greater than 64 mg/L.

And the MIC [12]?
The MIC was greater than 64 mg/L.

For `CC(=O)OCc1cc(=O)oc2cc3occc3cc12`, which MIC [1] is on record?
Its MIC is 1.56 mg/L (≈ 6.04 µM).

Which MIC [1] does the source give for `COc1ccc(NCc2c3ccoc3c(OC)c3oc(=O)ccc23)cc1` here?
Its MIC is 12.5 mg/L (≈ 35.6 µM).

Which MIC [1] does the source give for `O=c1cc(C(F)(F)F)c2cc3ccoc3cc2o1` here?
The MIC was 12.5 mg/L (≈ 49.2 µM).

Which MIC [1] does the source give for `O=c1ccc2cc3cc(Br)oc3cc2o1` here?
Its MIC is 6.25 mg/L (≈ 23.6 µM).

With `CCOCc1c2ccoc2c(OC)c2oc(=O)ccc12` as the compound, how does the MIC [1] read?
Its MIC is greater than 50 mg/L.

With `CCCCOCc1c2ccoc2c(OC)c2oc(=O)ccc12` as the compound, how does the MIC [1] read?
Its MIC is 50 mg/L (≈ 165 µM).

Which MIC [1] does the source give for `Cc1coc2cc3oc(=O)ccc3cc12` here?
Its MIC is 12.5 mg/L (≈ 62.4 µM).

With `COc1c2occc2c([N+](=O)[O-])c2ccc(=O)oc12` as the compound, how does the MIC [2] read?
The MIC was greater than 64 mg/L.

What about the MIC [1] of the same compound?
The MIC was 1.56 mg/L (≈ 5.97 µM).

And the MIC [3]?
Its MIC is greater than 64 mg/L.

What about the MIC [4] of the same compound?
Its MIC is greater than 64 mg/L.

And the MIC [5]?
Its MIC is greater than 64 mg/L.

And the MIC [6]?
The MIC was greater than 64 mg/L.

What about the MIC [7] of the same compound?
The MIC was greater than 64 mg/L.

What about the MIC [8] of the same compound?
Its MIC is greater than 64 mg/L.

And the MIC [9]?
Its MIC is greater than 64 mg/L.

And the MIC [10]?
The MIC was greater than 64 mg/L.

What about the MIC [11] of the same compound?
The MIC was greater than 64 mg/L.

And the MIC [12]?
Its MIC is greater than 64 mg/L.

Which MIC [2] does the source give for `Cc1cc(=O)oc2cc3occc3cc12` here?
The MIC was greater than 64 mg/L.

What about the MIC [1] of the same compound?
The MIC was 0.39 mg/L (≈ 1.95 µM).

And the MIC [3]?
Its MIC is greater than 64 mg/L.

And the MIC [4]?
Its MIC is greater than 64 mg/L.

What about the MIC [5] of the same compound?
Its MIC is greater than 64 mg/L.

What about the MIC [6] of the same compound?
Its MIC is greater than 64 mg/L.

What about the MIC [7] of the same compound?
Its MIC is greater than 64 mg/L.

And the MIC [8]?
Its MIC is greater than 64 mg/L.

What about the MIC [9] of the same compound?
Its MIC is greater than 64 mg/L.

What about the MIC [10] of the same compound?
Its MIC is greater than 64 mg/L.

What about the MIC [11] of the same compound?
The MIC was greater than 64 mg/L.

And the MIC [12]?
The MIC was greater than 64 mg/L.

With `CCCc1cc(=O)oc2cc3occc3cc12` as the compound, how does the MIC [1] read?
The MIC was 12.5 mg/L (≈ 54.8 µM).
